Source: ChEMBL document CHEMBL3297648, “Diterpenoids from the Chinese liverwort Heteroscyphus tener and their antiproliferative effects” (J Nat Prod, 2014)
Active and inactive are the calls of the source. The rule behind the calls is not given here.

Key:
[1] = system: PC-3; assay: Antiproliferative activity against human PC3 cells assessed as inhibition of cell viability at 20 uM pretreated for 1 hr with 5 mM antioxidant NAC measured after 24 hrs by MTT assay; assay type: functional, cell-based
[2] = system: PC-3; assay: Induction of apoptosis in human PC3 cells assessed as necrotic cells at 20 uM after 4 hrs by Annexin V-FITC/propidium iodide staining based flow cytometry (reference value: 0.98%); assay type: functional
Procedure, shortened: (§1)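 Cells seeded in 6-well plates for 24 h, then given 20 μM for the stated times. Cells were trypsinized, PBS-washed, stained with annexin V-FITC/PI, and analysed immediately by flow cytometry. Means ± SD of three independent experiments; Student's t test against untreated control.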

[3] = Decrease in cyclin E protein expression in human PC3 cells by western blot analysis; assay type: functional, cell-based; conditions: PC-3, TDE = time-dependent effect
Procedure, shortened: (§2)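 Western blot of cyclin D1, cyclin E, Cdk4 and p21 in PC3 and DU145 lysates. Lysis in RIPA buffer plus protease inhibitors, BCA quantification, 12% SDS-PAGE, nitrocellulose transfer, milk block, primaries overnight at 4 °C, secondary 1:2000 for 45 min, ECL read-out. GAPDH served as loading control.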

[4] = Decrease in BRCA1 protein expression in human DU145 cells at 20 uM after 2 to 48 hrs by western blot analysis; assay type: functional, cell-based; conditions: DU-145
Procedure, shortened: (§3)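 Cells treated at 20 μM for various times, lysed in RIPA buffer with protease/phosphatase inhibitors, protein quantified by BCA. Equal protein run on 12% SDS-PAGE, transferred to nitrocellulose, blocked 1 h in 5% milk/TBST, primary antibodies overnight at 4 °C, secondary 1:2000 for 45 min, ECL detection on film. GAPDH used as loading control.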

[5] = system: DU-145; assay: Cell cycle arrest in human DU145 cells assessed as accumulation at S phase at 20 uM after 24 hrs by propidium iodide staining based flow cytometry (reference value: 25.94%); assay type: functional
[6] = system: PC-3; assay: Induction of ROS generation in human PC3 cells at 20 uM after 30 mins to 4 hrs by DCFH-DA staining based flow cytometry; assay type: functional, cell-based
Procedure, shortened: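 Cells in RPMI 1640 with 10% FBS, 5% CO2, 37 °C, treated at 50−70% confluence (DMSO vehicle). After exposure, cells were loaded with 10 μM DCFH-DA for 30 min at 37 °C, washed, resuspended in PBS, and read at once by flow cytometry. For NAC runs, cells got 5 mM NAC 1 h before compound. ROS reported as ratio relative to untreated control.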

[7] = system: DU-145; assay: Induction of apoptosis in human DU145 cells at 20 uM by Annexin V-FITC/propidium iodide staining based flow cytometry; assay type: functional, cell-based; conditions: TDE = time-dependent effect; procedure, shortened: as §1
[8] = system: PC-3; assay: Increase in p21CIP1 protein expression in human PC3 cells after 2 to 48 hrs by western blot analysis; assay type: functional, cell-based; procedure, shortened: as §2
[9] = system: PC-3; assay: Induction of apoptosis in human PC3 cells assessed as early apoptotic cells at 20 uM after 8 hrs by Annexin V-FITC/propidium iodide staining based flow cytometry (reference value: 0.79%); assay type: functional; procedure, shortened: as §1
[10] = system: DU-145; assay: Induction of apoptosis in human DU145 cells assessed as late apoptotic cells at 20 uM after 4 hrs by Annexin V-FITC/propidium iodide staining based flow cytometry (reference value: 1.53%); assay type: functional; procedure, shortened: as §1
[11] = system: PC-3; assay: Induction of apoptosis in human PC3 cells assessed as necrotic cells at 20 uM after 12 hrs by Annexin V-FITC/propidium iodide staining based flow cytometry (reference value: 0.98%); assay type: functional; procedure, shortened: as §1
[12] = system: DU-145; assay: Induction of apoptosis in human DU145 cells assessed as cleaved caspase-3 level at 20 uM after 12 hrs by western blot analysis; assay type: functional, cell-based
Procedure, shortened: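 Cells exposed to 20 μM for the stated times. Lysis in RIPA plus protease inhibitors, BCA protein assay, equal protein on 12% SDS-PAGE, transfer to nitrocellulose. Blocking in 5% milk/TBST 1 h; primary antibodies overnight at 4 °C; secondary 1:2000 for 45 min; ECL detection. GAPDH served as loading control.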

[13] = system: DU-145; assay: Induction of ROS generation in human DU145 cells at 20 uM measured up to 6 hrs by DCFH-DA staining based flow cytometry; assay type: functional, cell-based
Procedure, shortened: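 Cells exposed to 20 μM for the indicated times, then loaded with 10 μM DCFH-DA for 30 min at 37 °C. Washed, resuspended in PBS and read at once by flow cytometry. ROS expressed as ratio relative to untreated control.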

[14] = system: DU-145; assay: Increase in p21CIP1 protein expression in human DU145 cells after 2 to 48 hrs by western blot analysis; assay type: functional, cell-based; procedure, shortened: as §2
[15] = Cell cycle arrest at G0/G1 phase in human PC3 cells after 24 hrs by propidium iodide staining based flow cytometry; assay type: functional; conditions: PC-3
[16] = system: PC-3; assay: Induction of apoptosis in human PC3 cells assessed as late apoptotic cells at 20 uM after 24 hrs by Annexin V-FITC/propidium iodide staining based flow cytometry (reference value: 7.92%); assay type: functional; procedure, shortened: as §1
[17] = Cell cycle arrest in human PC3 cells assessed as accumulation at subG1 phase at 10 uM after 24 hrs by propidium iodide staining based flow cytometry (reference value: 0.13%); assay type: functional; conditions: PC-3
[18] = system: K562; assay: Antiproliferative activity against human K562 cells assessed as inhibition of cell viability after 24 hrs by MTT assay; assay type: functional, cell-based; conditions: K562, 24 h
Procedure, shortened: (§4)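 Cells grown to 50–70% confluence (RWPE1 in K-SFM with pituitary extract and EGF; the other lines in RPMI 1640 with 10% FBS), 5% CO2, 37 °C. Treated for 24 h with DMSO vehicle, compounds, or cisplatin as positive control. MTT (5 mg/mL) added for 4 h, formazan dissolved in DMSO, absorbance read at 570 nm. Viability taken relative to untreated cells after blank subtraction, IC50 fitted from % viability, at least three experiments.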

[19] = system: DU-145; assay: Induction of apoptosis in human DU145 cells assessed as late apoptotic cells at 20 uM after 24 hrs by Annexin V-FITC/propidium iodide staining based flow cytometry (reference value: 1.53%); assay type: functional; procedure, shortened: as §1
[20] = system: DU-145; assay: Increase in H2AX protein expression in human DU145 cells at 20 uM after 2 to 48 hrs by western blot analysis; assay type: functional, cell-based; procedure, shortened: as §3
[21] = Decrease in ChK1 protein expression in human DU145 cells at 20 uM after 2 to 48 hrs by western blot analysis; assay type: functional, cell-based; conditions: DU-145; procedure, shortened: as §3
[22] = Antiproliferative activity against human RWPE1 cells assessed as inhibition of cell viability after 24 hrs by MTT assay; assay type: cell-based; conditions: RWPE-1, 24 h; procedure, shortened: as §4
[23] = system: DU-145; assay: Antiproliferative activity against human DU145 cells assessed as inhibition of cell viability at 20 uM pretreated for 1 hr with 5 mM antioxidant NAC measured after 24 hrs by MTT assay; assay type: functional, cell-based
[24] = system: DU-145; assay: Cell cycle arrest in human DU145 cells assessed as accumulation at G2/M phase at 10 uM after 24 hrs by propidium iodide staining based flow cytometry (reference value: 10.44%); assay type: functional
[25] = system: DU-145; assay: Cell cycle arrest in human DU145 cells assessed as accumulation at G2/M phase at 20 uM after 24 hrs by propidium iodide staining based flow cytometry (reference value: 10.44%); assay type: functional
[26] = Decrease in cyclin D1 protein expression in human PC3 cells by western blot analysis; assay type: functional, cell-based; conditions: PC-3, TDE = time-dependent effect; procedure, shortened: as §2
[27] = system: PC-3; assay: Induction of apoptosis in human PC3 cells assessed as necrotic cells at 20 uM after 8 hrs by Annexin V-FITC/propidium iodide staining based flow cytometry (reference value: 0.98%); assay type: functional; procedure, shortened: as §1

## C=C[C@@](C)(O)CC[C@@H]1C(C)=CC[C@@H]2C(C)(C)CCC[C@@]12C
[1]
  inhibition: inactive
[2]
  Activity: 2.75%
[3]
  inhibition: tde
[4]
  inhibition: inactive
[5]
  Activity: 8.73%
[6]
  Activity: Active
[7]
  Activity: tde
[8]
  Activity: Active
[9]
  Activity: 2.27%
[10]
  Activity: 9.26%
[11]
  Activity: 4.68%
[12]
  Activity: Active
[13]
  Activity: Active
[14]
  Activity: Active
[15]
  Activity: Dose-dependent effect
[16]
  Activity: 66.46%
[17]
  Activity: 1.94%
[18]
  IC50: 15.8 µM
[19]
  Activity: 15.33%
[20]
  Activity: inactive
[21]
  inhibition: Active
[22]
  IC50: 81 µM
[23]
  inhibition: inactive
[24]
  Activity: 8.38%
[25]
  Activity: 12.9%
[26]
  inhibition: tde
[27]
  Activity: 2.95%
